ChEMBL document CHEMBL4392869, “Possible Biosynthetic Products and Metabolites of Kainic Acid from the Red Alga Digenea simplex and Their Biological Activity” (J Nat Prod, 2019)

Assays:
Type in all cases: organism-based
Conditions in all cases: in vivo, icv_or_intrathecal
[1] = Toxicity in ddY mouse assessed as death time at 4.4 nmol dosed via intracerebroventricular injection
How it was run: (§1)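 Male ddY mice (11−13 g, 3 weeks old), three per compound. Doses, quantified by LC-MS against a weighed standard, were given in 10 μL water, injected slowly over 5 s into the ventricle: 2 mm lateral to the skull midline, 3 mm rostral to the anterior ear-base line, 3 mm deep. Water served as vehicle control. Death time and behavioural symptoms were recorded.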

[2] = Toxicity in ddY mouse assessed as induction of adverse symptoms at 4.4 nmol dosed via intracerebroventricular injection; how it was run: as §1
[3] = Toxicity in ddY mouse assessed as death time at 2.2 nmol dosed via intracerebroventricular injection; how it was run: as §1
[4] = Toxicity in ddY mouse assessed as induction of spasms at 2.2 nmol dosed via intracerebroventricular injection; how it was run: as §1
[5] = Toxicity in ddY mouse assessed as induction of scratching at 2.2 nmol dosed via intracerebroventricular injection; how it was run: as §1
[6] = Toxicity in ddY mouse assessed as induction of sudden jumping at 2.2 nmol dosed via intracerebroventricular injection; how it was run: as §1
[7] = Toxicity in ddY mouse assessed as induction of adverse symptoms at 2.2 nmol dosed via intracerebroventricular injection; how it was run: as §1
[8] = Toxicity in ddY mouse assessed as induction of sudden jumping at 1.1 nmol dosed via intracerebroventricular injection; how it was run: as §1
[9] = Toxicity in ddY mouse assessed as death time at 1.1 nmol dosed via intracerebroventricular injection; how it was run: as §1
[10] = Toxicity in ddY mouse assessed as induction of scratching at 1.1 nmol dosed via intracerebroventricular injection; how it was run: as §1
[11] = Toxicity in ddY mouse assessed as induction of spasms at 1.1 nmol dosed via intracerebroventricular injection; how it was run: as §1

Q: With `CC(C)=CCN[C@H](C(=O)O)[C@H](O)CC(=O)O` (relative stereo) as the compound, how does the Activity [1] read?
A: Non-Toxic

Q: And the Activity [2]?
A: Non-Toxic

Q: Which results are given for `C=C(C)[C@@]1(O)CN[C@H](C(=O)O)[C@H]1CC(=O)O`?
A: Activity [3]: Non-Toxic; Activity [4]: Toxic; Activity [5]: Toxic; Activity [6]: Toxic

Q: Which Activity [7] does the source give for `C=C(C)[C@]1(O)CN[C@H](C(=O)O)[C@H]1CC(=O)O` here?
A: Non-Toxic

Q: What about the Activity [3] of the same compound?
A: Non-Toxic

Q: Which results are given for `C=C(C)[C@H]1CN[C@H](C(=O)O)[C@H]1CC(=O)O` [KAINIC ACID]?
A: Activity [8]: Toxic; Time [9]: 15 to 30 min; Activity [10]: Toxic; Activity [11]: Toxic

Q: With `CC(C)=CCN[C@@H](CCC(=O)O)C(=O)O` as the compound, how does the Activity [1] read?
A: Non-Toxic

Q: What about the Activity [2] of the same compound?
A: Non-Toxic
